Measurements as given in paper PMC6369589 (Cell, 2019).

How the values were obtained:
[1] = tested on: Ae. aegypti female mosquitoes; test: Miniport olfactometer host-seeking after Glytube drug-feeding; type: in vivo, Aedes aegypti; settings: fed in protein-rich artificial blood-meal, assayed 2 days after feeding
[2] = tested on: Ae. aegypti NPYLR5; test: GCaMP6s calcium cell-based assay, HEK293T cells expressing NPYLR5 and Gqα15; set-up: species or system Aedes aegypti; settings: dose-inhibition of TM30335 activation
In short: (§1)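 HEK293T cells transiently co-transfected (Lipofectamine 2000) with 1 μg each of GCaMP6s, mouse Gqα15 and receptor plasmids. Cells were plated overnight in DMEM/FBS at 37°C, 5% CO2, then imaged in HBSS + 20 mM HEPES. Test agonist plus inhibitor added after 30 s baseline; GFP fluorescence read every 1 s for 5 min, normalized to baseline. Log(inhibitor)-response nonlinear fit; mean ± SD, 3 trials × 4 replicates.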

[3] = target: Ae. aegypti NPYLR7 (Aedes aegypti, UniProt U5N1H5); test: GCaMP6s calcium cell-based assay, HEK293T cells expressing NPYLR7 and Gqα15
In short: as §1

Question: With `N=C(N)NCCC[C@H](NC(=O)CC1(CC(=O)N2CCN(C3c4ccccc4NC(=O)c4ccccc43)CC2)CCCC1)C(=O)NCCn1c(=O)n(-c2ccccc2)n(-c2ccccc2)c1=O` (stereo partly drawn) [BIIE0246] as the compound, how does the “release from host-seeking suppression in miniport olfactometer” value [1] read?
Answer: dose-dependent release from suppression

Question: And the “effect on NPYLR5 responses to TM30335” value [2]?
Answer: no effect

Question: And the IC50 [3]?
Answer: 5.1 µM
